From PMC10685179 (RSC Advances, 2023)
In brackets after ≈: the same amount, converted by molar mass.

Experiments:
E. faecalis KA247 [1] = assay: Agar well-diffusion, inhibition zone; format: cell-based, Enterococcus faecalis; settings: 10 μM (DMSO); mean of three ± SEM
In short: (§1)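 Clinical MDR isolates from complicated UTI patients. Suspensions were made in Tryptic Soya and Sabouraud broths from subcultures on Tryptic Soya and Sabouraud agar plates. Agar well diffusion followed CLSI guidelines, with test compounds applied at 10 μM in DMSO. Fosfomycin and fluconazole were positive controls and DMSO the negative control. Zone diameters were read in mm, in triplicate.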

S. aureus KA112 [2] = assay: Agar well-diffusion, inhibition zone; format: cell-based, Staphylococcus aureus; settings: 10 μM (DMSO); mean of three ± SEM
In short: as §1

E. coli KA780 [3] = assay: Agar well-diffusion, inhibition zone; format: cell-based, Escherichia coli; settings: 10 μM (DMSO); mean of three ± SEM
In short: as §1

P. mirabilis KA320 [4] = assay: Agar well-diffusion, inhibition zone; format: cell-based, Proteus mirabilis; settings: 10 μM (DMSO); mean of three ± SEM
In short: as §1

C. albicans KA205 [5] = assay: Agar well-diffusion, inhibition zone; format: cell-based, Candida albicans; settings: for Average diameter of inhibition zone (ZI): 10 μM (DMSO), mean of three ± SEM
In short: as §1

C. tropicalis KA205 [6] = assay: Agar well-diffusion, inhibition zone; format: cell-based, Candida tropicalis; settings: for Average diameter of inhibition zone (ZI): 10 μM (DMSO), mean of three ± SEM
In short: as §1

E. faecalis KA247 [7] = assay: Broth microdilution MIC and MBC; format: cell-based; settings: Enterococcus faecalis, KA247, 24 h
S. aureus KA112 [8] = assay: Broth microdilution MIC and MBC; format: cell-based; settings: Staphylococcus aureus; for MIC: KA112, 24 h; for MBC: KA112, read-out: MBC/MIC
E. coli KA780 [9] = assay: Broth microdilution MIC and MBC; format: cell-based; settings: Escherichia coli; for MIC: KA780, 24 h; for MBC: KA780, read-out: MBC/MIC
P. mirabilis KA320 [10] = assay: Broth microdilution MIC and MBC; format: cell-based; settings: Proteus mirabilis; for MIC: KA320, 24 h; for MBC: KA320, read-out: MBC/MIC
C. albicans KA205 [11] = assay: Broth microdilution MIC and MFC; format: cell-based; settings: Candida albicans; for MIC: KA205, 24 h; for MFC: KA205, read-out: MFC/MIC
C. tropicalis KA205 [12] = assay: Broth microdilution MIC and MFC; format: cell-based; settings: Candida tropicalis; for MIC: KA205, 24 h; for MFC: KA205, read-out: MFC/MIC
E. faecalis KA247 [13] = assay: Checkerboard microdilution synergy with fosfomycin; format: cell-based, Enterococcus faecalis; settings: for Fractional inhibitory concentration index (ΣFICI): combination with fosfomycin
S. aureus KA112 [14] = assay: Checkerboard microdilution synergy with fosfomycin; format: cell-based, Staphylococcus aureus; settings: for Fractional inhibitory concentration index (ΣFICI): combination with fosfomycin
E. coli KA780 [15] = assay: Checkerboard microdilution synergy with fosfomycin; format: cell-based, Escherichia coli; settings: for Fractional inhibitory concentration index (ΣFICI): combination with fosfomycin
P. mirabilis KA320 [16] = assay: Checkerboard microdilution synergy with fosfomycin; format: cell-based, Proteus mirabilis; settings: for Fractional inhibitory concentration index (ΣFICI): combination with fosfomycin
C. albicans KA205 [17] = assay: Checkerboard microdilution synergy with fluconazole; format: cell-based, Candida albicans
C. tropicalis KA205 [18] = assay: as above; format: cell-based, Candida tropicalis; settings: for Fractional inhibitory concentration index (ΣFICI): combination with fluconazole
MDR microbial isolates = assay: Time-kill kinetics, whole panel; format: cell-based; settings: all pathogenic isolates
In short: (§2)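 Untreated organisms served as controls. Bacteria were sampled at 0, 2, 4, 6, 8, 12, 18 and 24 h, and fungi at 0, 2, 4, 6, 8, 18, 24 and 48 h. Counts were made by plate count and plotted as log10 CFU mL−1 versus time.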

bacterial isolates = assay: Time-kill kinetics, bacterial isolates; format: cell-based; settings: at MIC
In short: as §2

fungal isolates [19] = assay: Time-kill kinetics, fungal isolates; format: cell-based; settings: at MIC
In short: as §2

[20] = tested on: fosfomycin-resistant (FO-R) E. coli KA780; assay: SEM of outer membrane integrity; format: cell-based; settings: at MIC, compared with DMSO
[21] = tested on: BNL: mouse normal liver cells; assay: SRB cytotoxicity assay on normal cells; format: cell-based
In short: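 Mouse normal liver BNL cells were grown in DMEM with 10% heat-inactivated FBS, penicillin and streptomycin, at 37 °C in 5% CO2. […] SRB assay: 10% TCA fixation at 4 °C for 1 h, 0.4% SRB for 10 min at room temperature, 1% acetic acid washes, 10 mM Tris solubilisation, absorbance at 540 nm. Mean of three, with SD.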

E. coli MurA enzyme = E. coli MurA enzyme (Escherichia coli, UniProt P0A749); assay: MurA enzyme inhibition assay; format: biochemical; settings: for remaining activity at 100 µM: read-out: RA (residual activity), at 100 μM
[22] = Physical and chemical stability after gamma irradiation; format: physicochemical; settings: gamma radiation 3.0 kGy to 20.0 kGy; for stability of the chemical structure after irradiation: UV-VIS spectrophotometer
In short: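 Compound powders in sterile tubes were irradiated by a 60Co source at 3.0, 5.0, 7.0, 10.0, 15.0 and 20.0 kGy, at a dose rate of 0.9 kGy h−1. Non-irradiated and irradiated samples were checked for physical and chemical changes by UV-VIS spectrophotometry at 560 nm.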

fungal isolates [23] = assay: Agar well-diffusion, inhibition zone, fungal panel; format: cell-based
In short: as §1

[24] = tested on: MDR bacterial and fungal isolates; assay: Broth microdilution MIC/MBC/MFC, whole panel; format: cell-based; settings: bactericidal/fungicidal if MBC or MFC not greater than four times the MIC
fungal isolates [25] = assay: Broth microdilution MIC/MFC, fungal panel; format: cell-based

Chain of E. coli MurA enzyme (P0A749 whole entry): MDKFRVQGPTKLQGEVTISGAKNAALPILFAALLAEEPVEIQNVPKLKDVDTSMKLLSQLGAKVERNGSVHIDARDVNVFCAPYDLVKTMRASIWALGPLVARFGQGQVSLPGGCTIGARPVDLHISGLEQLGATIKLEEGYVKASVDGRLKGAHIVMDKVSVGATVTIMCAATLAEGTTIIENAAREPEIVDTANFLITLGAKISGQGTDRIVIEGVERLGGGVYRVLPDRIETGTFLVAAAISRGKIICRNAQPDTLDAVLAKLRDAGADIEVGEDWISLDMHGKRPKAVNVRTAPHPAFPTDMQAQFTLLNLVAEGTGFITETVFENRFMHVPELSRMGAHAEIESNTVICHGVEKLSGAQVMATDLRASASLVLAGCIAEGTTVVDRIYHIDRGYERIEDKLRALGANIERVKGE

Compound	Average diameter of inhibition zone (ZI) (E. faecalis KA247 [1])	Average diameter of inhibition zone (ZI) (S. aureus KA112 [2])	Average diameter of inhibition zone (ZI) (E. coli KA780 [3])	Average diameter of inhibition zone (ZI) (P. mirabilis KA320 [4])	Average diameter of inhibition zone (ZI) (C. albicans KA205 [5])	Average diameter of inhibition zone (ZI) (C. tropicalis KA205 [6])	MIC (E. faecalis KA247 [7])	MIC (S. aureus KA112 [8])	MBC (S. aureus KA112 [8])	MIC (E. coli KA780 [9])	MBC (E. coli KA780 [9])	MIC (P. mirabilis KA320 [10])	MBC (P. mirabilis KA320 [10])	MIC (C. albicans KA205 [11])	MFC (C. albicans KA205 [11])	MIC (C. tropicalis KA205 [12])	MFC (C. tropicalis KA205 [12])	combination effect (E. faecalis KA247 [13])	Fractional inhibitory concentration index (ΣFICI) (E. faecalis KA247 [13])	time of maximum killing rate / maximum reduction in cell counts (fungal isolates [19])	further results
CN(C)c1ccc(C(Nc2nc3c(-c4ccc([N+](=O)[O-])cc4)nn(-c4ccccc4)c3s2)P(=O)(Oc2ccccc2)Oc2ccccc2)cc1 (stereo not drawn) [Compound 5b, Diphenyl((4-(dimethylamino)phenyl)((3-(4-nitrophenyl)-1-phenyl-1H-pyrazolo[4,3-d]thiazol-5-yl)amino)methyl)phosphonate]	23 ± 0.88 mm	24 ± 0.03 mm	25 ± 0.00 mm	23 ± 0.78 mm	22 ± 0.22 mm	21 ± 0.32 mm	0.125 µg/mL (≈ 0.178 µM)	0.06 µg/mL (≈ 0.0854 µM)	1 µg/mL (≈ 1.42 µM)	0.06 µg/mL (≈ 0.0854 µM)	0.5 µg/mL (≈ 0.712 µM)	0.25 µg/mL (≈ 0.356 µM)	0.5 µg/mL (≈ 0.712 µM)	0.125 µg/mL (≈ 0.178 µM)	1 µg/mL (≈ 1.42 µM)	0.5 µg/mL (≈ 0.712 µM)	0.5 µg/mL (≈ 0.712 µM)	S (FICI ≤ 0.5 (synergism))	0.5	18 h	combination effect (S. aureus KA112 [14]): S (FICI ≤ 0.5 (synergism)); Fractional inhibitory concentration index (ΣFICI) (S. aureus KA112 [14]): 0.5; combination effect (E. coli KA780 [15]): S (FICI ≤ 0.5 (synergism)); Fractional inhibitory concentration index (ΣFICI) (E. coli KA780 [15]): 0.25; combination effect (P. mirabilis KA320 [16]): S (FICI ≤ 0.5 (synergism)); Fractional inhibitory concentration index (ΣFICI) (P. mirabilis KA320 [16]): 0.25; combination effect (C. albicans KA205 [17]): P (0.5 < FICI > 1 (partial synergism)); Fractional inhibitory concentration index (ΣFICI) (C. albicans KA205 [17]; combination with fluconazole): 0.75; combination effect (C. tropicalis KA205 [18]): P (0.5 < FICI > 1 (partial synergism)); Fractional inhibitory concentration index (ΣFICI) (C. tropicalis KA205 [18]): 0.75; microbial reduction relative to the initial inoculum (MDR microbial isolates): ≥ 3 log10; time of maximum killing rate (bacterial isolates): 8 h; effect on outer membrane (SEM image) [20]: perturbation in the membrane and distinct ruptures of the OM integrity; IC50 [21]: > 100 µM; IC50 (E. coli MurA enzyme; IC50, preincubation 0 min): 45 µM; IC50 (E. coli MurA enzyme; IC50, preincubation 10 min): 4.5 µM; RA (residual activity) (E. coli MurA enzyme; at 100 μM, preincubation 10 min): 4 ± 0.55%; remaining activity at 100 µM (E. coli MurA enzyme; preincubation 10 min): 7%; physical changes (odor, color, clarity, solubility, and form) after irradiation [22]: no changes occurred; stability of the chemical structure after irradiation [22]: confirmed the stability of the chemical structure
O=[N+]([O-])c1ccc(-c2nn(-c3ccccc3)c3sc(NC(c4ccccc4O)P(=O)(Oc4ccccc4)Oc4ccccc4)nc23)cc1 (stereo not drawn) [Compound 5a, Diphenyl((2-hydroxyphenyl)((3-(4-nitrophenyl)-1-phenyl-1H-pyrazolo[4,3-d]thiazol-5-yl)amino)methyl)phosphonate]	24 ± 0.20 mm	24 ± 0.51 mm	25 ± 0.28 mm	23 ± 0.44 mm	22 ± 0.76 mm	22 ± 0.43 mm	0.125 µg/mL (≈ 0.185 µM)	0.06 µg/mL (≈ 0.0888 µM)	0.5 µg/mL (≈ 0.74 µM)	0.06 µg/mL (≈ 0.0888 µM)	0.5 µg/mL (≈ 0.74 µM)	0.125 µg/mL (≈ 0.185 µM)	0.5 µg/mL (≈ 0.74 µM)	0.125 µg/mL (≈ 0.185 µM)	0.5 µg/mL (≈ 0.74 µM)	0.125 µg/mL (≈ 0.185 µM)	1 µg/mL (≈ 1.48 µM)	S (FICI ≤ 0.5 (synergism))	0.5	16 h	combination effect (S. aureus KA112 [14]): S (FICI ≤ 0.5 (synergism)); Fractional inhibitory concentration index (ΣFICI) (S. aureus KA112 [14]): 0.25; combination effect (E. coli KA780 [15]): S (FICI ≤ 0.5 (synergism)); Fractional inhibitory concentration index (ΣFICI) (E. coli KA780 [15]): 0.25; combination effect (P. mirabilis KA320 [16]): S (FICI ≤ 0.5 (synergism)); Fractional inhibitory concentration index (ΣFICI) (P. mirabilis KA320 [16]): 0.5; combination effect (C. tropicalis KA205 [18]): S (FICI ≤ 0.5 (synergism)); Fractional inhibitory concentration index (ΣFICI) (C. tropicalis KA205 [18]): 0.5; microbial reduction relative to the initial inoculum (MDR microbial isolates): ≥ 3 log10; time of maximum killing rate (bacterial isolates): 6 h; effect on outer membrane (SEM image) [20]: perturbation in the membrane and distinct ruptures of the OM integrity; IC50 [21]: > 100 µM; IC50 (E. coli MurA enzyme; IC50, preincubation 0 min): 41 µM; IC50 (E. coli MurA enzyme; IC50, preincubation 10 min): 3.8 µM; remaining activity at 100 µM (E. coli MurA enzyme; preincubation 10 min): 0%; physical changes (odor, color, clarity, solubility, and form) after irradiation [22]: no changes occurred; stability of the chemical structure after irradiation [22]: confirmed the stability of the chemical structure
OC(Cn1cncn1)(Cn1cncn1)c1ccc(F)cc1F [FCA, fluconazole, reference compound]	–	–	–	–	–	–	–	–	–	–	–	–	–	2 µg/mL (≈ 6.53 µM)	1 µg/mL (≈ 3.27 µM)	4 µg/mL (≈ 13.1 µM)	0.5 µg/mL (≈ 1.63 µM)	–	–	48 h	zone of inhibition at 10 µM (C. albicans KA205 [5]; Candida albicans, KA205, read-out: Average diameter of inhibition zone (ZI)): 17 ± 0.99 mm; zone of inhibition at 10 µM (C. tropicalis KA205 [6]; Candida tropicalis, KA205, read-out: Average diameter of inhibition zone (ZI)): 17 ± 0.15 mm; zone of inhibition at 10 µM (fungal isolates [23]): 17 mm; bactericidal/fungicidal effect [24]: bactericidal and fungicidal activities; MFC (fungal isolates [25]): 2 µg/mL (≈ 6.53 µM)
